Measurements as given in ChEMBL document CHEMBL4680231, “A glutathione-responsive photosensitizer with fluorescence resonance energy transfer characteristics for imaging-guided targeting photodynamic therapy” (Eur J Med Chem, 2020).
The source made the active and inactive calls. The rule behind the calls is not given here.

How the values were obtained:
HeLa [1] = test: Induction of ROS generation in human HeLa cells at 10 uM incubated for 12 hrs irradiated with 20 mW cm^-2 light in presence of vitamin C by DCFH-DA staining based confocal laser scanning microscopic method; type: functional, cell-based
Method in brief: (§1)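 Cells were seeded in confocal dishes overnight. Pretreatment was GSH 5 mM in DMEM for 2 h, or vitamin C 100 μM for 1 h, before compound at 10 μM for 12 h. DCFH-DA was added for 1 h, then 5 PBS washes and transfer to serum-free, phenol red-free DMEM. Cells were irradiated at 670 nm, 20 mW·cm⁻², for 3 min. Confocal imaging used λex 488 nm for DCF and 633 nm for the photosensitizer.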

H22 [2] = test: Cytotoxicity against mouse H22 cells assessed as reduction cell viability preincubated for 24 hrs in dark condition followed by irradiated with 20 mW cm^-2 light by MTT assay; type: functional, cell-based
Method in brief: (§2)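 MTT assay. About 6000 cells per well were seeded and left overnight at 37 °C, 5% CO2. Compound was added at a range of concentrations in DMEM (1% DMSO, 0.05% Tween 80) for 24 h in the dark, then the medium was replaced. Irradiated wells received a 670 nm LED at 20 mW·cm⁻² for 2 min (2.4 J·cm⁻²); dark wells were not irradiated. Cells were incubated overnight, then MTT for 4 h, DMSO added, OD read at 490 nm. Three independent experiments, each in sextuplicate. IC50 is the concentration killing 50% of cells.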

[3] = Prodrug activation in HELF cells assessed as increase in fluorescence at 10 uM after 8 hrs in presence of GSH by flow cytometric analysis; type: cell-based; conditions: human, primary lung fibroblast
Method in brief: (§3)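 Cells (10^5 per confocal dish) were seeded in DMEM overnight at 37 °C, 5% CO2. They were pretreated with 5 mM GSH in DMEM, or medium alone, for 2 h, then washed. Compound at 10 μM was added for 8 h. Intracellular fluorescence was read by confocal microscopy (excitation 633 nm) or by flow cytometry under the same conditions.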

Primary lung fibroblast = test: Induction of ROS generation in human HELF cells at 10 uM incubated for 12 hrs irradiated with 20 mW cm^-2 light in presence of vitamin C by DCFH-DA staining based confocal laser scanning microscopic method; type: functional, cell-based; method in brief: as §1
[4] = Prodrug activation in HELF cells assessed as increase in fluorescence at 10 uM after 8 hrs by flow cytometric analysis; type: cell-based; conditions: human, primary lung fibroblast; method in brief: as §3
HeLa [5] = test: Cytotoxicity against human HeLa cells assessed as reduction cell viability preincubated for 24 hrs in dark condition followed by irradiated with 20 mW cm^-2 light by MTT assay; type: functional, cell-based; method in brief: as §2
[6] = Prodrug activation in mouse H22 cells assessed as increase in fluorescence at 10 uM after 8 hrs by confocal laser scanning microscopic method; type: cell-based; conditions: h22, 8 h; method in brief: as §3
[7] = Prodrug activation in HELF cells assessed as increase in fluorescence at 10 uM after 8 hrs in presence of GSH by confocal laser scanning microscopic method; type: cell-based; conditions: human, primary lung fibroblast; method in brief: as §3
A549 [8] = test: Cytotoxicity against human A549 cells assessed as reduction cell viability preincubated for 24 hrs in dark condition followed by irradiated with 20 mW cm^-2 light by MTT assay; type: functional, cell-based; method in brief: as §2
H22 [9] = test: Photodynamic antitumor activity against mouse H22 cells implanted in Kunming mouse assessed as reduction in tumour volume at 2 mg/kg, iv administered at […] post-implantation followed by irradiated with 100 mW/cm2 […] and measured up to 15 days; type: functional, organism-based; conditions: time 15.0 day
Method in brief: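 Mice carried subcutaneous H22 tumours of about 50 mm³ and were randomised into 5 groups of 5. They received saline or compound at 2 mg/kg (100 μL) i.v. on days 1, 4 and 7. Light groups were irradiated at 670 nm, 100 mW/cm², 12 h after each dose. Tumour volume and body weight were recorded daily for 15 days. Tumours were then excised and weighed, fixed in 4% paraformaldehyde, paraffin-embedded and H&E stained. Apoptotic and necrotic areas were scored microscopically.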

[10] = Photoactivity of compound in DMF assessed as singlet oxygen generation at 10 uM irradiated with 20 mW cm^-2 light by DMA based fluorescence assay; type: functional
[11] = Prodrug activation in human A549 cells assessed as increase in fluorescence at 10 uM after 8 hrs in presence of GSH by flow cytometric analysis; type: cell-based; conditions: a549, 8 h; method in brief: as §3
A549 [12] = test: Induction of ROS generation in human A549 cells at 10 uM incubated for 12 hrs irradiated with 20 mW cm^-2 light in presence of vitamin C by DCFH-DA staining based confocal laser scanning microscopic method; type: functional, cell-based; method in brief: as §1
[13] = Prodrug activation in human HeLa cells assessed as increase in fluorescence at 10 uM after 8 hrs in presence of GSH by flow cytometric analysis; type: cell-based; method in brief: as §3
[14] = Cytotoxicity against human HELF cells assessed as reduction cell viability up to 10 uM after 24 hrs in dark condition by MTT assay; type: cell-based; conditions: primary lung fibroblast; method in brief: as §2
[15] = Prodrug activation in human A549 cells assessed as increase in fluorescence at 10 uM after 8 hrs by flow cytometric analysis; type: cell-based; conditions: a549, 8 h; method in brief: as §3
[16] = Photoactivity of compound in PBS with 0.05% Tween 80 assessed as singlet oxygen generation at 10 uM irradiated with 20 mW cm^-2 light in presence on GSH by DMA based fluorescence assay
H22 [17] = test: Induction of ROS generation in mouse H22 cells at 10 uM incubated for 12 hrs irradiated with 20 mW cm^-2 light in presence of GSH by DCFH-DA staining based confocal laser scanning microscopic method; type: functional, cell-based; method in brief: as §1
[18] = Prodrug activation in human HeLa cells assessed as increase in fluorescence at 10 uM after 8 hrs in presence of GSH by confocal laser scanning microscopic method; type: cell-based; method in brief: as §3
[19] = Prodrug activation in mouse H22 cells assessed as increase in fluorescence at 10 uM after 8 hrs in presence of GSH by confocal laser scanning microscopic method; type: cell-based; conditions: h22, 8 h; method in brief: as §3
[20] = Prodrug activation in human A549 cells assessed as increase in fluorescence at 10 uM after 8 hrs by confocal laser scanning microscopic method; type: cell-based; conditions: a549, 8 h; method in brief: as §3
H22 [21] = test: Induction of ROS generation in mouse H22 cells at 10 uM incubated for 12 hrs irradiated with 20 mW cm^-2 light in presence of vitamin C by DCFH-DA staining based confocal laser scanning microscopic method; type: functional, cell-based; method in brief: as §1
[22] = Prodrug activation in HELF cells assessed as increase in fluorescence at 10 uM after 8 hrs by confocal laser scanning microscopic method; type: cell-based; conditions: human, primary lung fibroblast; method in brief: as §3
HeLa [23] = test: Induction of ROS generation in human HeLa cells at 10 uM incubated for 12 hrs irradiated with 20 mW cm^-2 light in presence of GSH by DCFH-DA staining based confocal laser scanning microscopic method; type: functional, cell-based; method in brief: as §1
HeLa [24] = test: Cytotoxicity against human HeLa cells assessed as reduction cell viability up to 10 uM after 24 hrs in dark condition by MTT assay; type: cell-based; method in brief: as §2
H22 [25] = test: Cytotoxicity against mouse H22 cells assessed as reduction cell viability up to 10 uM after 24 hrs in dark condition by MTT assay; type: cell-based; conditions: h22, 24 h; method in brief: as §2
A549 [26] = test: Induction of ROS generation in human A549 cells at 10 uM incubated for 12 hrs irradiated with 20 mW cm^-2 light in presence of GSH by DCFH-DA staining based confocal laser scanning microscopic method; type: functional, cell-based; method in brief: as §1

Row | Structure (SMILES) | Activity (HeLa [1]) | Drug metabolism [3] | Activity (Primary lung fibroblast) | Drug metabolism [4] | Drug metabolism [6] | Drug metabolism [7] | Activity (H22 [9]) | Drug metabolism [10] | Drug metabolism [11] | Activity (A549 [12]) | Drug metabolism [13] | Activity [14] | Drug metabolism [15] | Drug metabolism [16] | Activity (H22 [17]) | Drug metabolism [18] | Drug metabolism [19] | Drug metabolism [20] | Activity (H22 [21]) | Drug metabolism [22] | other results
1 | COCCOCCOCCOc1ccc(/C=C/C2=[N+]3C(=C(c4ccc(OCc5cn(CCSSCCn6cc(COc7ccc(C8=C9C(C)=CC(/C=C/c%10ccc(N(C)C)cc%10)=[N+]9[B-](F)(F)n9c(/C=C/c%10ccc(N(C)C)cc%10)cc(C)c98)cc7)nn6)nn5)cc4)c4c(C)c(I)c(/C=C/c5ccc(OCCOCCOCCOC)cc5)n4[B-]3(F)F)C(C)=C2I)cc1 | inactive | Metabolite_Detected | inactive | Metabolite_Notdetected | Metabolite_Detected | Metabolite_Detected | Active | Metabolite not detected | Metabolite_Detected | inactive | Metabolite_Detected | Non-Toxic | Metabolite_Detected | Metabolite detected | Active | Metabolite_Detected | Metabolite_Detected | Metabolite_Detected | inactive | Metabolite_Notdetected | IC50 (H22 [2]; H22, light or radiation study): 480 nM; IC50 (HeLa [5]; light or radiation study): 670 nM; IC50 (A549 [8]; A549, light or radiation study): 440 nM; Activity (HeLa [23]): Active; Activity (HeLa [24]): Non-Toxic; Activity (H22 [25]): Non-Toxic; Activity (A549 [26]): Active
2 | COCCOCCOCCOc1ccc(/C=C/C2=[N+]3C(=C(c4ccc(OCc5cn(CCCCCCn6cc(COc7ccc(C8=C9C(C)=CC(/C=C/c%10ccc(N(C)C)cc%10)=[N+]9[B-](F)(F)n9c(/C=C/c%10ccc(N(C)C)cc%10)cc(C)c98)cc7)nn6)nn5)cc4)c4c(C)c(I)c(/C=C/c5ccc(OCCOCCOCCOC)cc5)n4[B-]3(F)F)C(C)=C2I)cc1 | inactive | Metabolite_Notdetected | inactive | Metabolite_Notdetected | Metabolite_Notdetected | Metabolite_Notdetected | Active | Metabolite not detected | Metabolite_Notdetected | inactive | Metabolite_Notdetected | Non-Toxic | Metabolite_Notdetected | Metabolite not detected | inactive | Metabolite_Notdetected | Metabolite_Notdetected | Metabolite_Notdetected | inactive | Metabolite_Notdetected | Activity (H22 [2]): inactive; Activity (HeLa [5]): inactive; Activity (A549 [8]): inactive; Activity (HeLa [23]): inactive; Activity (HeLa [24]): Non-Toxic; Activity (H22 [25]): Non-Toxic; Activity (A549 [26]): inactive
